Here are results for four compounds from ChEMBL document CHEMBL3351346, “Design, synthesis, structure-function relationship, bioconversion, and pharmacokinetic evaluation of ertapenem prodrugs” (J Med Chem, 2014).

Data set [1] relates to Canis familiaris. Description: Oral bioavailability in fasted Beagle dog assessed as ertapenem level at 10 mg/kg dosed through intraduodenal route by LC-MS/MS method. In kind it is ADME, organism-based, Canis lupus familiaris. The conditions noted are these: in vivo. Put shortly:
(§1)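 After intraduodenal dosing, plasma over 8 h was analysed by LC-MS/MS. Bioavailability was calculated as dose-normalized AUC of ertapenem formed from the prodrug divided by dose-normalized AUC of ertapenem dosed iv. Vehicle was 30% Captisol or 0.5% methylcellulose.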

Data set [2] concerns Canis familiaris. Description: AUC (0 to 8 hrs) in fasted Beagle dog assessed as ertapenem level at 10 mg/kg dosed through intraduodenal route by LC-MS/MS method. In kind it is ADME, organism-based, Canis lupus familiaris, Plasma. Also noted: time < 8 hr, dose 10 mg/kg, route intraduodenal. As to conditions: in vivo, other. Put shortly:
(§2)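 Prodrugs were given intraduodenally to bypass stomach acid. Plasma was sampled at intervals over 8 h, and parent prodrug, the two monoester metabolites and ertapenem were quantified by LC-MS/MS. The lower limit of quantitation was 5 nM. AUC(0–8) was used, and it differed from AUC(0–∞) by ±20%. Vehicles were 30% Captisol or 0.5% methylcellulose, as solution or suspension depending on compound.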

In data set [3] the test system is Canis familiaris. The experiment in a line: Oral bioavailability in fasted Beagle dog assessed as assessed as ertapenem and monoetser metabolites level at 10 mg/kg dosed through intraduodenal route by LC-MS/MS method. The format is ADME, organism-based, Canis lupus familiaris. As to conditions: in vivo. Put shortly: (§3)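 Total absorption followed intraduodenal dosing with LC-MS/MS of plasma over 8 h. It was calculated as the combined dose-normalized AUC of circulating parent prodrug, ertapenem and two monoesters, divided by dose-normalized AUC of ertapenem given iv. Vehicle was 30% Captisol or 0.5% methylcellulose.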

A short description of data set [4]: Stability in pH 6.5 simulated gastrointestinal fluid assessed as compound remaining at 50 uM after 3 hrs by LC-MS/MS method. The format is ADME. As to conditions: read-out: Stability. Put shortly: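 Compounds at 50 μM were incubated in fasted-state simulated intestinal fluid (FaSSIF, pH 6.5) for over 3 h. Percent remaining was determined by LC-MS/MS.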
Data set [5] in a line: Stability in pH 2.0 simulated gastric fluid assessed as compound degradation to beta-lactam ring open products at 1 uM after 60 mins by LC-MS/MS method. In kind it is ADME. The conditions noted are these: read-out: Drug degradation. In outline: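 Incubation was in simulated gastric fluid (SGF, pH 2.0) for 60 min, with loss to the β-lactam ring-opened product measured by LC-MS/MS.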

Data set [6] relates to Rattus norvegicus. Description: Oral bioavailability in fasted Sprague-Dawley rat assessed as ertapenem and monoetser metabolites level at 10 mg/kg dosed through intraduodenal route by LC-MS/MS method. In kind it is ADME, organism-based. As to conditions: in vivo. Put shortly: as §3
Data set [7] can be described thus: Stability in pH 7.4 phosphate buffer assessed as compound remaining at 50 uM after 3 hrs by LC-MS/MS method. In kind it is physicochemical. As to conditions: read-out: Stability.
Data set [8] in a line: Stability in human plasma assessed as compound remaining at 50 uM at 37 degC after 60 mins by LC-MS/MS method. In kind it is ADME, cell-free. As to conditions: read-out: Stability. In outline: (§4)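 Prodrugs were incubated in rat or human plasma for 60 min. Disappearance of prodrug and concomitant appearance of ertapenem were followed by LC-MS/MS, and in selected cases monoesters from partial hydrolysis were also monitored. Ertapenem itself was incubated the same way as a control.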

Data set [9] has as its system Rattus norvegicus. Description: AUC (0 to 8 hrs) in fasted Sprague-Dawley rat at 10 mg/kg dosed through intraduodenal route by LC-MS/MS method. Also noted: time < 8 hr, dose 10 mg/kg, route intraduodenal. The format is ADME, organism-based, Plasma. The conditions noted are these: in vivo, other, 8 h, BLD = below limit of detection. Put shortly:
as §2

For data set [10], the system named is Canis familiaris. Description: AUC (0 to 8 hrs) in fasted Beagle dog at 10 mg/kg dosed through intraduodenal route by LC-MS/MS method. In kind it is ADME, organism-based, Canis lupus familiaris, Plasma. Also noted: time < 8 hr, dose 10 mg/kg, route intraduodenal. As to conditions: in vivo, other, 8 h, BLD = below limit of detection. Put shortly:
as §2

For data set [11], the system named is Rattus norvegicus. Description: AUC (0 to 8 hrs) in fasted Sprague-Dawley rat assessed as ertapenem level at 10 mg/kg dosed through intraduodenal route by LC-MS/MS method. Also noted: time < 8 hr, dose 10 mg/kg, route intraduodenal. In kind it is ADME, organism-based, Plasma. As to conditions: in vivo, other. In outline: as §2
Data set [12] can be described thus: Stability in rat plasma assessed as compound remaining at 50 uM at 37 degC after 60 mins by LC-MS/MS method. In kind it is ADME, cell-free. As to conditions: read-out: Stability. In outline:
as §4

Data set [13] has as its system Rattus norvegicus. Description: Oral bioavailability in fasted Sprague-Dawley rat assessed as ertapenem level at 10 mg/kg dosed through intraduodenal route by LC-MS/MS method. In kind it is ADME, organism-based. The conditions noted are these: in vivo. Put shortly:
as §1

The test system of data set [14] is Canis familiaris. The experiment in a line: AUC (0 to 8 hrs) in fasted Beagle dog assessed as 8-OH, C-3 ester level at 10 mg/kg dosed through intraduodenal route by LC-MS/MS method. The conditions noted are these: in vivo, other. Also noted: time < 8 hr, dose 10 mg/kg, route intraduodenal. In kind it is ADME, organism-based, Canis lupus familiaris, Plasma. Put shortly: as §2

The test system of data set [15] is Rattus norvegicus. Description: AUC (0 to 8 hrs) in fasted Sprague-Dawley rat assessed as 8-OH, C-3 ester level at 10 mg/kg dosed through intraduodenal route by LC-MS/MS method. The format is ADME, organism-based, Plasma. Also noted: time < 8 hr, dose 10 mg/kg, route intraduodenal. The conditions noted are these: in vivo, other, BLD = below limit of detection. In outline:
as §2

Data set [16] has as its system Canis familiaris. Description: AUC (0 to 8 hrs) in fasted Beagle dog assessed as 8-OH, benzoate ester level at 10 mg/kg dosed through intraduodenal route by LC-MS/MS method. The format is ADME, organism-based, Canis lupus familiaris, Plasma. Also noted: time < 8 hr, dose 10 mg/kg, route intraduodenal. As to conditions: in vivo, other, BLD = below limit of detection. Put shortly:
as §2

In data set [17] the test system is Rattus norvegicus. The experiment in a line: AUC (0 to 8 hrs) in fasted Sprague-Dawley rat assessed as 8-OH, benzoate ester level at 10 mg/kg dosed through intraduodenal route by LC-MS/MS method. In kind it is ADME, organism-based, Plasma. Also noted: time < 8 hr, dose 10 mg/kg, route intraduodenal. The conditions noted are these: in vivo, other, BLD = below limit of detection. In outline:
as §2

In data set [18] the test system is Rattus norvegicus. The experiment in a line: Oral bioavailability in fasted Sprague-Dawley rat assessed as ertapenem and monoetser metabolites level at 7.4 mg/kg dosed through intraduodenal route by LC-MS/MS method. The format is ADME, organism-based. As to conditions: in vivo. Put shortly:
as §3

Data set [19] has as its system Rattus norvegicus. Description: AUC (0 to 8 hrs) in fasted Sprague-Dawley rat assessed as ertapenem level at 7.4 mg/kg dosed through intraduodenal route by LC-MS/MS method. The format is ADME, organism-based, Plasma. Also noted: time < 8 hr, dose 7.4 mg/kg, route intraduodenal. As to conditions: in vivo, other. In outline:
as §2

Data set [20] concerns Rattus norvegicus. The experiment in a line: Oral bioavailability in fasted Sprague-Dawley rat assessed as ertapenem level at 7.4 mg/kg dosed through intraduodenal route by LC-MS/MS method. In kind it is ADME, organism-based. The conditions noted are these: in vivo. Put shortly: as §1
The subject of data set [21] is Rattus norvegicus. Description: AUC (0 to 8 hrs) in fasted Sprague-Dawley rat at 7.4 mg/kg dosed through intraduodenal route by LC-MS/MS method. As to conditions: in vivo, other, BLD = below limit of detection. Also noted: time < 8 hr, dose 7.4 mg/kg, route intraduodenal. The format is ADME, organism-based, Plasma. Put shortly: as §2

For `C[C@@H](O)[C@H]1C(=O)N2C(C(=O)OCc3oc(=O)oc3C(C)(C)C)=C(S[C@@H]3CN[C@H](C(=O)Nc4cccc(C(=O)OCc5oc(=O)oc5C(C)(C)C)c4)C3)[C@H](C)[C@H]12`, the F came out at 0.4% in the data set with Canis familiaris [1], 0.4% in the data set with Canis familiaris [3], 0.3% with Rattus norvegicus [6] and 0.3% with Rattus norvegicus [13]. The AUC was 0.2 µM·h in the data set on Canis familiaris [2], “BLD” in the data set on Rattus norvegicus [9], “BLD” in the data set on Canis familiaris [10] and 0.2 µM·h in the data set with Rattus norvegicus [11]. Further, the remaining at 3 h, 50 µM in data set [4] and in data set [7] was more than 95% throughout. For the same compound, the degraded at 1 h, 1 µM in [5] is more than 25%. Besides, the results for the remaining at 1 h, 50 µM in data set [8] and in data set [12] were 10% and 0%, respectively.
For the compound `CC(C)C(=O)OCOC(=O)C1=C(S[C@@H]2CN[C@H](C(=O)Nc3cccc(C(=O)OCOC(=O)C(C)C)c3)C2)[C@H](C)[C@@H]2[C@@H]([C@@H](C)O)C(=O)N12`, the F in the data set on Canis familiaris [1] was determined as 3.6%; with Canis familiaris [3], 3.6%; in the data set on Rattus norvegicus [6], 1.8%; in the data set with Rattus norvegicus [13], 1.8%. Moreover, the area under the curve (AUC) in the data set with Canis familiaris [2] is 2.2 µM·h; in the data set with Canis familiaris [14] (BLD = below limit of detection), “BLD”; in the data set with Rattus norvegicus [15], “BLD”; in the data set with Rattus norvegicus [9], “BLD”; with Canis familiaris [10] it was “BLD”; in the data set on Canis familiaris [16], “BLD”. Besides, the results for the AUC with Rattus norvegicus [11] and in the data set on Rattus norvegicus [17] were 0.9 µM·h and “BLD”, respectively. Besides, the remaining at 3 h, 50 µM in [4] and in [7] was more than 95% throughout. Also, the degraded at 1 h, 1 µM in data set [5] was more than 25%. The figures for the remaining at 1 h, 50 µM in data set [8] and in data set [12] were 8% and 1%, respectively.
For the compound `C[C@@H](O)[C@H]1C(=O)N2C(C(=O)OCOC(=O)C(C)(C)C)=C(S[C@@H]3CN[C@H](C(=O)Nc4cccc(C(=O)OCOC(=O)C(C)(C)C)c4)C3)[C@H](C)[C@H]12`, the F is 3% in the data set with Canis familiaris [1], 3.07% in the data set on Canis familiaris [3], 0.4% in the data set with Rattus norvegicus [6] and 0.4% in the data set with Rattus norvegicus [13]. Besides, the AUC with Canis familiaris [14] is less than 0.1 µM·h; with Rattus norvegicus [15] it was “BLD”; in the data set with Rattus norvegicus [9] it was “BLD”; in the data set with Canis familiaris [10], “BLD”; in the data set with Canis familiaris [16], “BLD”; with Rattus norvegicus [17], “BLD”. For the same compound, the remaining at 3 h, 50 µM in [4] and in data set [7] was more than 95% throughout. Also, in [5], the degraded at 1 h, 1 µM was more than 25%.
In the case of `Cc1oc(=O)oc1COC(=O)C1=C(S[C@@H]2CN[C@H](C(=O)Nc3cccc(C(=O)OCc4oc(=O)oc4C)c3)C2)[C@H](C)[C@@H]2[C@@H]([C@@H](C)O)C(=O)N12`, the F in the data set with Rattus norvegicus [18] and with Rattus norvegicus [20] was 0.8% each time. For the same compound, the remaining at 3 h, 50 µM in [4] and in [7] was more than 95% throughout. In [5], the degraded at 1 h, 1 µM was more than 25%. For the same compound, the AUC in the data set on Rattus norvegicus [19] is 0.3 µM·h; in the data set on Rattus norvegicus [21], “BLD”. Also, the remaining at 1 h, 50 µM in data set [12] amounted to 0%.

Usually AUC stands for concentration integrated over time.
